Screening results (PubChem)
Shown is part of a subset that was picked to be rich in hits.
S1P3 antag – S1P3 receptor antagonists, primary screen, cell-based; CHO S1P3 NFAT-BLA reporter, FRET fluorescence, antagonist mode; inhibition, % at 4.98 µM; 170,000 tested, 0.27% active; Sphingosine 1-phosphate receptor 3 (Homo sapiens), Q99500;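 active means inhibition above the plate cutoff, the mean inhibition of test wells on that plate plus 3 SD, cut at about 28% in these data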;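 further: cells challenged with S1P at its EC80 of 0.8 µM; blue over green emission ratio from cleaved BLA substrate after 4 h stimulation; 0% = S1P-stimulated wells and 100% = unstimulated DMSO-only wells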
Target sequence (Q99500 whole entry, looked up): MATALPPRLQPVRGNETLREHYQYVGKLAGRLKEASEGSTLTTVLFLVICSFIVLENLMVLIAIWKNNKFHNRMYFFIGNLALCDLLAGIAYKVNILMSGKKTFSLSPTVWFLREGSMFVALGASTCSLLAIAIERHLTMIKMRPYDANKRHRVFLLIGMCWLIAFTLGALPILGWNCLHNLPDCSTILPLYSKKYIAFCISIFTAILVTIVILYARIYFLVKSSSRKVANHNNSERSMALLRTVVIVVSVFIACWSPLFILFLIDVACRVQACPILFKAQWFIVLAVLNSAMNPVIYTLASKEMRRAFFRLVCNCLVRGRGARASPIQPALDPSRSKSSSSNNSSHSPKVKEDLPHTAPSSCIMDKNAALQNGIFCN
S1P4 antag – S1P4 receptor antagonists, primary screen, cell-based; Sphingosine 1-phosphate receptor 4 (Homo sapiens), O95977; S1P4-expressing cells, antagonist mode, reporter read-out; inhibition, % at 4.98 µM; 220,000 tested, 0.26% active; in the data active means inhibition above about 29%;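 further: 0% = wells stimulated with agonist and 100% = vehicle wells without agonist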
MDM2 E3 inh – MDM2-luciferase reporter signal enhancers, primary screen, MDM2 E3 ligase inhibitor project, cell-based, luminescence, 1536-well. E3 ubiquitin-protein ligase Mdm2 (Homo sapiens), Q00987. cell-based MDM2 ubiquitination luciferase reporter, 2 h; 0 = plate control, 100 = twice control, blank-subtracted. signal enhancement, % at 5 µM. 210,000 tested, 0.11% active. AID 1230, 2008;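 active means signal enhancement of 30% or more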;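 further: luminescence tracks abundance of the self-degrading MDM2-luciferase fusion protein; higher signal means inhibition of MDM2 E3 ligase activity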
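Material: stable MDM2–luciferase fusion reporter cells / Quantity: 2000 cells/well / Dosing: single 5 µM compound dose, 0.2% final DMSO / Buffer or medium: DMEM / Schedule: 4 h cell settling then 2 h compound exposure, 37 °C / Detection: luminescence with SteadyLite reagent, 15 min at room temperature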
S1P4 ag – S1P4 receptor agonists, primary screen, cell-based. Sphingosine 1-phosphate receptor 4 (Homo sapiens), O95977. S1P4-expressing cell line, agonist reporter assay. activation, % at 4.98 µM. 220,000 tested, 0.35% active; in the data active means activation above about 11%;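 further: 0% = DMSO vehicle and 100% = reference agonist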
L major viab – Leishmania major promastigote growth inhibition, primary screen; Leishmania major promastigotes, resazurin fluorescence viability; inhibition, % at 10 µM; 200,000 tested, 9% active; AID 1063, 2008; in the data active means inhibition above about 50%;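 further: promastigotes grown with compound for 44 hours at 28 °C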
* = called active by the depositor; . = no result given.

SMILES	S1P3 antag	S1P4 antag	MDM2 E3 inh	S1P4 ag	L major viab
CCN1CCCC1CNC(=O)c1cc2c(-c3ccc(Cl)cc3)nn(C)c2s1 (stereo unspecified)	19	6	-9	-4	100*
Cc1cc2c(cc1C)NC(c1nc3ccccc3[nH]1)C1=C(CC(C)(C)CC1=O)N2 (stereo unspecified)	.	-9	5	1	91*
C=CCSc1nnc(NC(=O)c2cn(CC)c3nc(C)ccc3c2=O)s1	4	-22	-6	2	11
COc1ccc(C2=NN(C(C#N)c3ccc(OC)c(OC)c3)C(c3ccccc3)C2)cc1 (stereo unspecified)	.	9	-14	3	100*
CC(=O)c1ccc(N2CCN(C(=O)c3ccc(Cn4c(=S)[nH]c5ccc(N6CCOCC6)cc5c4=O)cc3)CC2)cc1	-12	-25	9	0	98*
CCc1cccc(C)c1NC(=O)C1CCN(C(=O)c2ccc([N+](=O)[O-])cc2)CC1	-17	0	-90	-1	2
O=C(Nc1ncccn1)C1c2ccccc2Oc2ccccc21	-12	1	-6	1	55*
CCOC(=O)c1sc2nc(C)nc(SCC(=O)NC(C)CCc3ccccc3)c2c1C (stereo unspecified)	1	-32	-5	0	96*
COC(=O)c1c(C(=O)OC)n(CCCN)c2ccc(C)cc12	.	-15	0	-2	59*
O=C(CSc1nnc(SCc2cccc3ccccc23)s1)N/N=C/c1c[nH]c2ccccc12	-7	6	-7	1	5
CCOC(=O)C1(Cc2ccccc2)CCN(Cc2cnn(C(C)C)c2)CC1	-13	-6	-3	1	15
CN(C)Cc1c(O)ccc2oc(Cc3ccccc3)cc12	20	9	-15	0	77*
CCCCNC(=O)C(=O)N/N=C/c1ccc(OCC(=O)Nc2cccc(OC)c2)c(OC)c1	4	3	-3	2	-10
NC(=O)c1sc2nc(-c3ccccc3)c3c(c2c1N)CCCC3	5	-12	-96	-2	22
Nc1ccnc(Oc2ccc(F)cc2)c1	7	-34	-15	1	-6
CCN(CC)c1ccc(/C=C/C(=O)c2cccnc2)cc1	-13	4	-8	2	49
COc1cc(OC)cc(C(=O)Nc2nc3ccccc3[nH]2)c1	.	-11	-9	-1	64*
CCOc1ccccc1NC(=O)CCN1CCN(S(=O)(=O)c2ccc(Br)cc2)CC1	15	-17	-2	0	-5
COc1ccccc1N(C)S(=O)(=O)c1ccc(C(=O)OCC(N)=O)cc1	1	-8	1	1	24
Cc1cccc(NC(=O)/C(=C\c2ccc([N+](=O)[O-])o2)NC(=O)c2ccc(Cl)cc2)c1	-18	-21	-3	2	0
CCCCC1=CC2=CC(=O)C(C)(OC(=O)c3cnc4ccccc4n3)C(=O)C2=CO1 (stereo unspecified)	.	.	15	.	.
Cc1ccccc1OCC(=O)N/N=C/c1cc2ccccc2nc1Cl	.	-13	-28	1	-3
CCOc1ccc(-c2[nH]nc3c2C(c2ccc4c(c2)OCO4)C(C#N)=C(N)O3)cc1OC (stereo unspecified)	15	-18	2	0	51*
CCN(CC)C(=O)Cn1cc(C(=O)C(=O)N2CC=C(c3ccccc3)CC2)c2ccccc21	4	11	20	1	-2
COc1ccccc1N(C)S(=O)(=O)c1ccc(C(=O)Nc2nc(C)cs2)cc1	-8	-5	-8	1	99*
SMILES	S1P3 antag	S1P4 antag	MDM2 E3 inh	S1P4 ag	L major viab
O=C(c1ccccc1)N1CCc2ccccc21	.	15	-9	1	-2
O=C(c1ccccc1Cl)N1CCSCC1	-12	-6	14	1	.
CCOC(=O)c1c(NC(=O)COC(=O)c2c(C)noc2C)sc2c1CCC2	-11	-4	-20	0	-1
Cc1ccc(C(=O)CSc2nnc(CNc3ccc(C)cc3C)n2Cc2ccco2)cc1	20	0	0	-1	60*
CCSc1cnn(-c2ccccc2)c(=O)c1SCC	.	-3	6	-1	23
CCOc1ccc(NC(=O)CN(C)CC(=O)Nc2cc(Cl)ccc2C#N)cc1OCC	.	-2	-10	-2	86*
Cc1ccc(-c2csc3ncnc(-n4nnc5ccccc54)c23)cc1C	1	-3	3	-1	76*
CSC(=NNC(=O)c1ccc(O)cc1)SC	.	0	-17	1	1
CCC(=C(c1ccc(OC)cc1)c1ccc(OC)cc1)c1cn(CC(O)CN(CCO)CCO)c2ccccc12 (stereo unspecified)	-12	1	0	1	69*
COc1cccc(NC(=S)/C(=C(\[O-])c2cc(C)n(-c3ccccc3F)c2C)[n+]2ccc(N(C)C)cc2)c1	-6	4	-21	2	41
Cc1ccc(Nc2c(-c3ccccn3)nc3cc(C)ccn23)cc1	20	4	5	-1	101*
CC(=O)n1cc([C@H]2C=C(C(=O)N3CCN(Cc4ccccc4)CC3)O[C@@H](OCc3ccc(CO)cc3)C2)c2ccccc21	-11	-11	.	0	31
CCC(C(=O)NCc1ccco1)N(C(=O)CNS(=O)(=O)c1ccccc1)C1CCCCC1 (stereo unspecified)	.	4	-4	0	40
CC(=O)Nc1ccc(N2CCCC(C)C2)c([N+](=O)[O-])c1 (stereo unspecified)	-13	-11	-20	-1	11
O=C(/C=C/Nc1ccc([N+](=O)[O-])cc1Br)c1cccc2ccccc12	6	-10	6	0	75*
Cc1ccc(O)c(C(=O)c2cnc3c(c2)c(C)nn3-c2ccccc2)c1	-5	-8	-11	0	77*
COc1cccc(OC)c1OCCCOc1ccc(C)cc1Br	8	-15	-11	1	37
Cc1cc(C)c(S(=O)(=O)c2ccccc2C)c(SCC(C)C)n1	.	-3	-1	2	92*
CC(C)Oc1ccc2ccccc2c1C=O	.	6	2	-2	0
O=C(NCCc1ccncc1)Nc1ccc(Cl)c(Cl)c1	-16	-7	-10	2	96*
O=C(c1ccccc1F)N1CCN(c2ccc([N+](=O)[O-])c3cccnc23)CC1	5	-1	-2	3	63*
CCCn1c(CNS(=O)(=O)c2ccc(C)cc2)nc2ccccc21	-2	-6	-4	0	5
C=C(C)C1Cc2nc(N)nc(C)c2C1 (stereo unspecified)	-14	-26	-4	-1	-4
N#CCCN(Cc1cccs1)C(=O)Nc1ccccc1	14	-6	0	2	.
